Substitutions are numbered along the chain they refer to. “Also recorded” adds a separate entry of the source.
Legend:
rP2X7-Q143A/I214A = target: T1, rP2X7-Q143A/I214A (Rattus norvegicus, UniProt Q64663, I214A/Q143A); assay: TEVC deactivation time; format: cell-based; conditions: after 100 μM ATP or 10 μM BzATP
T1 sequence (Q64663 1-595 Q143A/I214A): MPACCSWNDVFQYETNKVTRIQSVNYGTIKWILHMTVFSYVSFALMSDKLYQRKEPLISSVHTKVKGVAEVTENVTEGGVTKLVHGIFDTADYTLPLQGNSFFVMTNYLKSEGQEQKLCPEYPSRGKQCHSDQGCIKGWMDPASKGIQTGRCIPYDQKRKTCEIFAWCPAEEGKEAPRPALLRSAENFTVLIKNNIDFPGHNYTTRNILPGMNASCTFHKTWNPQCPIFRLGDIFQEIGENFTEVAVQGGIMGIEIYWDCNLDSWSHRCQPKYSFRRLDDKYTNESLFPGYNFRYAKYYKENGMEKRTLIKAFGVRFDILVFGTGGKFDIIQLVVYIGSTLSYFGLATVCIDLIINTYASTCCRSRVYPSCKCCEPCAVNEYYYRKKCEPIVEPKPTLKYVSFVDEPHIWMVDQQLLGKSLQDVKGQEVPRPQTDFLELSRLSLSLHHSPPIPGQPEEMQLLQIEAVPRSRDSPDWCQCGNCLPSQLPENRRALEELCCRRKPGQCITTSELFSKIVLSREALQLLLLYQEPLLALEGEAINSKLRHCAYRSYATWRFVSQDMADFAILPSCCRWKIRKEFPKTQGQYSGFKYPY
Method in brief: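 Xenopus oocytes injected with 50 nL of 10 ng/µL mutant rP2X7 mRNA, expressed ~20 h, clamped in pH 7.4 HEPES buffer with 0.1 mM flufenamic acid and EDTA. Currents were evoked by 100 µM ATP or 10 µM BzATP. τ is the time for current to return to 63% of baseline after agonist removal, from a one- or two-phase decay fit. Done in triplicate over first to third applications per oocyte; mean ± SD.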

[1] = target: T2, rP2X7 triple mutant (R125A/Q143A/I214A) (Rattus norvegicus, UniProt Q64663, I214A/Q143A/R125A); assay: TEVC efficacy experiments, triple mutant rP2X7 in oocytes; format: cell-based; conditions: identical concentrations
T2 sequence (Q64663 1-595 R125A/Q143A/I214A): T1 sequence (Q64663 1-595 Q143A/I214A) with R125A
Method in brief: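 Oocytes expressing rP2X7 (~20 h after mRNA injection), TEVC in pH 7.4 HEPES/flufenamic acid buffer. Each oocyte first received 100 µM ATP as the normalization reference, then sequentially 50 µM ATP, 50 µM BzATP, 100 µM ATP and 100 µM BzATP, with buffer washout to baseline between applications. Normalized currents are from triplicates per concentration per construct; mean ± SD.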

biotinylated rP2X7 = target: T3, biotinylated rP2X7 (Rattus norvegicus, UniProt Q64663); assay: Bio-layer interferometry; format: binding; conditions: for rate constant for association (ka) / rate constant for dissociation (kd): 30 °C, PBS pH 7.4, 0.5 mM DDM, 1:1 Langmuir global fit, mean ± SD of three
T3 sequence (Q64663 1-595): T1 sequence (Q64663 1-595 Q143A/I214A) with A143Q, A214I
Method in brief: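 Full-length rat P2X7 expressed in HEK293 GnTI cells by BacMam, purified in DDM/CHS (TALON, SEC), then biotinylated with NHS-PEG12-biotin at pH 8.0, 23 °C, 60 min. Loaded at 50 µg/ml onto streptavidin tips, blocked with biocytin. Threefold agonist dilutions (ATP 30–0.12 µM; BzATP 3.3–0.014 µM): 90 s association, 300 s (ATP) or 800 s (BzATP) dissociation. Double reference subtraction used biocytin sensors and zero analyte. KD = kd/ka.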

Compound	deactivation lifetime τ (rP2X7-Q143A/I214A) [s]	efficacy (agonist character, current amplitude) [1]	rate constant for association (ka) (biotinylated rP2X7; BLI)	rate constant for dissociation (kd) (biotinylated rP2X7; BLI)	higher binding affinity (KD) than ATP (biotinylated rP2X7; BLI, rP2X7)	affinity for rP2X7 lower than that of human P2X3 (biotinylated rP2X7; KD rP2X7 vs human P2X3)	affinity for rP2X7 lower than that of zebra fish P2X4 (biotinylated rP2X7; KD rP2X7 vs zebra fish P2X4) [fold]
BzATP	4.3 ± 1.7	equivalent agonists in terms of efficacy; also recorded: equal current amplitudes	3.7 ± 1.0 x10^5 M^−1s^−1	2.6 ± 1.0 x10^−3 s^−1	~ 70 fold		
Nc1ncnc2c1ncn2[C@@H]1O[C@H](COP(=O)(O)OP(=O)(O)OP(=O)(O)O)[C@@H](O)[C@H]1O [ATP]	2.9 ± 1.0	equivalent agonists in terms of efficacy; also recorded: equal current amplitudes	9.4 ± 2.4 x10^4 M^−1s^−1	5.1 ± 2.5 x10^−2 s^−1		approximately 190 fold	~46
